# Screens: PubChem, several laboratories
# ABCG2 inh – ABCG2 efflux pump inhibitors, primary screen, multiplex with ABCB1, IgMXP3 cells, flow cytometry | JC-1 efflux | hit rate 0.1% among 190,000 | Broad substrate specificity ATP-binding cassette transporter ABCG2 (Homo sapiens), Q9UNQ0 | inhibition, % at 6.6 µM | AID 1325, 2008;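 active = inhibition above 80%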;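 note: 0% = DMSO and 100% = nicardipine control wells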
#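 test system = two drug-resistant human cell lines, ABCG2 and ABCB1 | amount = 3 million cells/mL final, two lines in 1:1 ratio | reagent = JC-1 transporter substrate | doses = one concentration, 6.6 µM final | incubation = 10 min at 25 °C | signal = flow cytometric JC-1 green MFI at 530 nm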
# Autophagy mod – autophagy modulators in MEF cells, primary screen, imaging, high-content, MEF GFP-LC3. MEF GFP-LC3 puncta imaging; test concentration mostly 10 µM. calls only at 10 µM (by protocol). hit rate 0.98% among 190,000. AID 463193, 2010;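 active = percentage of spot-positive cells more than 3 SD above its plate mean, without a fluorescence outlier flag or 80% toxicity; inconclusive = no clear call, values can overlap the other calls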;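 note: spot-positive cell cutoff set from DMSO-treated cells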
# Insulin prom up – insulin promoter activators in MIN6 cells, imaging, high-content screening, mouse beta cells. z-score at 5 µM. hit rate 0.3% among 190,000. MIN6 insulin promoter-GFP reporter; stronger effect = higher value;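 active = z-score above 3 at 5 µM with at least 500 cells counted in the well; inconclusive = wells under 500 cells, flagged as cytotoxic or low count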
# ROMK primary – ROMK potassium channel modulators, primary screen, cell-based, thallium flux, MLSMR library; AID 1918, 2009; hit rate 2% among 130,000; B-score at 10 µM; Tet-inducible ROMK, thallium flux fluorescence; actives lie on both sides; ATP-sensitive inward rectifier potassium channel 1 (Homo sapiens), P48048;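 active = signal ratio slope over the read window, or its plate-corrected B-score, at least 3 SD from the plate mean, either direction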;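 note: B-score of the F/F0 ratio slope over 7 to 12 s after thallium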
# SDO1 yeast rescue – growth rescue of sdo1-depleted yeast, primary screen, S. cerevisiae, bone marrow failure model. S. cerevisiae sdo1-depleted JHY4D growth rescue, OD600 30 h; stronger effect = higher value; pdr5 snq2 efflux-pump mutant strain. z-score at 10 µM. hit rate 0.21% among 140,000. AID 817, 2007;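 active = z-score above 3 at both the 24 hr and the 30 hr optical density reads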;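 note: z-score against mean and SD of all compound wells on the same plate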
# ABCB1 block – ABCB1 efflux pump inhibitors, primary screen, cell-based, multiplex, flow cytometry, ABCG2 counter-screen; ATP-dependent translocase ABCB1 (Homo sapiens), P08183; CCRF-Adr cells, JC-1 efflux; inhibition, % at 6.6 µM; hit rate 0.067% among 190,000; in the data active = inhibition above about 40%;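 note: 0% = vehicle and 100% = reference inhibitor; higher value means more JC-1 retained so stronger ABCB1 efflux block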
# Target sequence (P08183 whole entry, looked up): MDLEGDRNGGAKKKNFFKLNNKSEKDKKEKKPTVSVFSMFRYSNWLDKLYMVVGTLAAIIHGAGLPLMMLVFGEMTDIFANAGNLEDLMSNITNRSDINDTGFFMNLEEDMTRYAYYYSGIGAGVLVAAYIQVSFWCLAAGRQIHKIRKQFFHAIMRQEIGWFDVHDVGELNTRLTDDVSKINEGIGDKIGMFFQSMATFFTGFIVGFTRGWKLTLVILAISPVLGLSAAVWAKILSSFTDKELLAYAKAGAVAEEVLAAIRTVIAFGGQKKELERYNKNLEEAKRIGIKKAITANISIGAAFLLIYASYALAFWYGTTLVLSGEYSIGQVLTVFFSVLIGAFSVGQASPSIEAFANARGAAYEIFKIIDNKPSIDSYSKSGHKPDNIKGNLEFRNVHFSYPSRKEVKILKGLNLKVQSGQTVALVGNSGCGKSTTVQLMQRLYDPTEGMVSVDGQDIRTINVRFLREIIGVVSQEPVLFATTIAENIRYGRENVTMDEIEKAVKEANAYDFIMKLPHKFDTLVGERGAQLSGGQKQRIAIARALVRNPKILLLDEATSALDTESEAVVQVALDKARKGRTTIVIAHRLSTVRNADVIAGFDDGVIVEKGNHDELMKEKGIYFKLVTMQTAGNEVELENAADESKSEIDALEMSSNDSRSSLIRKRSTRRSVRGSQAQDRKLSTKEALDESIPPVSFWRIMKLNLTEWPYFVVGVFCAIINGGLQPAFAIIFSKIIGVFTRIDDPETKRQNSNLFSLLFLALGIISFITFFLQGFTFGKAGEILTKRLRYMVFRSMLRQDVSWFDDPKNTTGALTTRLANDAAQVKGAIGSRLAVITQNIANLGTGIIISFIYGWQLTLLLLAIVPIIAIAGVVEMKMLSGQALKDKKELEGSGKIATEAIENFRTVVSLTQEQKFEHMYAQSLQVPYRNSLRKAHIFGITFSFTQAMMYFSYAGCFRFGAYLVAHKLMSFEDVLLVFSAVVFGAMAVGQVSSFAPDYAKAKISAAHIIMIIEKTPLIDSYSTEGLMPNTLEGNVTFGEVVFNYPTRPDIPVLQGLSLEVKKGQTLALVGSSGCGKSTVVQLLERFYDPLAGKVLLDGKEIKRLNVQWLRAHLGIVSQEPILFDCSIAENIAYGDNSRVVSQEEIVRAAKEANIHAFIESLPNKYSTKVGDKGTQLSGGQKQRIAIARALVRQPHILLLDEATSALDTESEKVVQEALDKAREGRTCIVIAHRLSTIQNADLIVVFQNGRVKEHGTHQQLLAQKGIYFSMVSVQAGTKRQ
# The depositor's hits bear a star; i = inactive; u = inconclusive; x = no result shown; + = active, no number. Rows were chosen to be rich in hits. Some 2.3% of all compounds tested hit in one or more screens of this group.
SMILES,ABCG2 inh,Autophagy mod,Insulin prom up,ROMK primary,SDO1 yeast rescue,ABCB1 block
CSCCC(NC(=O)c1ccc(Cl)cc1)C(=O)NC(C)(C)C (stereo not drawn),9,i,-0.34,1.3,0.67,0
Cc1ccc(C(=O)/C=C/c2ccccc2[N+](=O)[O-])cc1,17,i,-0.04,1.3,x,3
COCCNC(=O)CS(=O)Cc1nc(-c2ccc(OC)cc2)oc1C (stereo not drawn),5,+,0.52,x,0.16,1
CCOC(=O)c1sc(N=NC2=C(O)CC(C)(C)CC2=O)c(C(=O)OCC)c1C,16,i,-0.57,-0.56,x,4
COc1ccc(N=c2oc3ccccc3cc2C(=O)Nc2ccccn2)cc1OC,10,+,0.03,-0.21,x,2
Cc1nnc(NC(=O)c2oc3cc(C)c(C)cc3c2C)s1,3,+,0.55,x,-0.24,0
CCOC(=O)c1ccc2ncc(C(=O)OCC)c(NCc3ccco3)c2c1,1,i,-0.34,3.3*,-1.1,1
COc1ccc(C(=O)N/N=C/c2sc3ccccc3c2O)cc1,-6,i,-0.23,-4.5*,0.09,0
CCN1CCN(c2nc3c(c(=O)[nH]c(=O)n3C)n2CCSc2nc3ccccc3s2)CC1,2,x,1.2,x,0.45,0
Cc1cc2ccccn2c1C(=O)c1ccc([N+](=O)[O-])o1,6,+,0.05,-0.98,x,1
CCN(CC)S(=O)(=O)c1cc(NC(=O)[C@@H](NC(N)=O)C(C)C)ccc1C,11,i,0.12,-0.21,x,1
O=C(Nc1ccc(-c2cn3ccccc3n2)cc1)c1cccs1,5,i,-0.47,1,x,2
O=C(Nc1nnc(-c2ccccc2)o1)Nc1ccccc1Cl,1,i,3.8*,x,-0.99,0
CCCCC#Cc1cncc(C(=O)N/N=C/c2ccccc2)c1,x,x,-0.07,x,x,x
NC(=S)N/N=C1/CCSc2ccc3ccccc3c21,10,i,-0.88,-3.2*,x,1
Cc1occc1C(=O)N/N=C/C1=C(N2CCOCC2)C(=C\c2ccc(Cl)cc2Cl)/CC1,-14,+,-0.15,-0.054,0.76,-1
Cc1cccc(NC(=O)c2ccc(NCCc3ccccc3)c([N+](=O)[O-])c2)c1,21,+,-0.12,0.025,0.16,0
Cc1cc2oc(=O)cc(Cn3ncc(Cl)c(Cl)c3=O)c2cc1Cl,6,+,u,-2.6,x,1
CCOC(=O)c1ccc(NC(=O)/C=C/c2cccs2)cc1,-8,+,0.18,-0.028,x,-1
CC(=O)Nc1ccc(NC(=O)c2ccccc2CCc2ccccc2)cc1,7,i,0.05,0.5,x,0
COC(=O)c1nn2c(C(F)(F)F)cc(-c3ccc(Br)o3)nc2c1Br,x,+,0.23,-0.33,x,x
CCCS(=O)(=O)N1CCN(C2CCC(C)CC2)CC1 (stereo not drawn),1,i,-0.44,0.16,x,0
CCN(CC)c1ccc2cc(S(=O)(=O)c3ccc(Cl)cc3)c(=O)oc2c1,3,i,7*,0.29,-2.1,1
O=C(CSc1nnc(SCc2ccc(Cl)cc2)s1)N/N=C/c1c(Cl)cccc1Cl,26,i,-0.49,x,-1.2,1
CCCCC(=O)Nc1ccc(NC(=O)c2ccc([N+](=O)[O-])cc2)cc1OC,11,i,-0.1,0.28,-0.77,-9
SMILES,ABCG2 inh,Autophagy mod,Insulin prom up,ROMK primary,SDO1 yeast rescue,ABCB1 block
COc1ccc(C(=S)N2CCN(c3ccccc3C)CC2)cc1,x,x,-0.05,-1.4,x,x
O=C(N/N=C\c1cn(-c2ccccc2)nc1-c1ccccc1)c1ccc(Br)o1,8,i,3.2*,x,-0.76,1
CC(=O)Oc1ccc2c(=O)c(Oc3ccccc3)coc2c1OC(C)=O,-17,+,-0.37,x,-0.29,-2
Oc1ccc(Nc2nc(-c3ccc4ccccc4c3)cs2)cc1,37,+,x,x,-2.1,1
COC(=O)c1cnn2c(C(F)(F)F)cc(-c3ccc(F)cc3)nc12,1,i,4.2*,-0.5,0.52,0
CCOc1ccccc1C(=O)N1CCN(c2cccc(Cl)c2)CC1,1,+,-0.88,x,0.4,0
CCOC(=O)c1cnc2ccc(C(=O)OC)cc2c1Nc1ccc2c(c1)OCCO2,6,+,x,x,0.65,2
COc1ccc(C(=O)NNC(=S)NC(=O)/C=C/c2cccs2)cc1,3,i,-0.07,3.7*,x,-3
Cc1[nH]c2ccccc2c1/C=N/Nc1nc(Nc2ccc(F)cc2)nc(N2CCOCC2)n1,-1,+,-0.48,x,-1.4,-4
CCOC(=O)/C=c1\s/c(=C\c2ccc3cc(OC)ccc3c2)c(=O)n1CC(=O)NCC1CCCO1 (stereo not drawn),0,+,-0.97,-0.98,0.15,0
CCN1CCN(CCNC(=O)c2ccc(/C=C3/Sc4ccccc4N(Cc4cccc(Cl)c4)C3=O)cc2)CC1,-1,+,-2.1,-1.3,x,1
Cc1cccc(-c2csc(N)c2C(=O)OC(C)C)c1,5,i,x,0.48,-0.92,1
O=C(Cn1ncc(Cl)c(Cl)c1=O)N1CCN(S(=O)(=O)c2ccc3ccccc3c2)CC1,5,+,-4.4,x,-0.13,7
COc1ccc(CNC(=O)C(c2ccc(C)o2)N(C(=O)c2csnn2)c2ccc(C(C)C)cc2)cc1 (stereo not drawn),2,i,-0.41,-2.7,-1.1,3
COc1ccccc1N1CCN(C(=O)c2ccc(Cl)c(S(=O)(=O)NCc3ccco3)c2)CC1,5,+,-0.28,0.015,-0.37,1
COc1ccc(-c2nnc(SCC(=O)Nc3sc4c(c3C#N)CCCC4)n2-c2ccccc2)cc1,1,+,0.16,x,-1.2,0
COc1ccc(Nc2ccc(N3C(=O)CC(C)C3=O)cc2[N+](=O)[O-])cc1OC (stereo not drawn),57,i,-0.25,0.16,x,7
CC1=Nc2ccccc2/C1=C/c1nc(-c2ccc(C)s2)oc1O,22,i,1.4,-0.72,x,20
O=C(COC(=O)c1cccnc1)Nc1ccc2c(c1)OCO2,10,i,0.42,0.51,x,-1
COc1ccccc1C/C(N)=N/OC(=O)c1ccco1,1,i,0.05,0.84,x,0
CC(=O)O/C(=C\c1cn(C(C)=O)c2ccccc12)C(=O)O,x,x,-1.2,0.63,x,x
COc1ccc(-c2cc(C3CC3)nc(SCC(=O)c3cccs3)c2C#N)cc1,5,+,0.33,x,0.19,1
CC(=O)Nc1ccc(NC(=O)CSc2nnc(-c3ccco3)o2)cc1,1,+,0.34,0.098,x,0
Cc1nn(C(=O)c2nn(C)cc2[N+](=O)[O-])c(C)c1Cl,-2,i,-0.29,-1.3,x,3
CC1(C)CC(NC(=S)NCc2ccc3c(c2)OCO3)CC(C)(C)N1,19,i,-0.21,0.0059,x,2
